Source: PubChem BioAssay
PLK1 PBD inh: Plk1 (human) PBD binding inhibition; P53350; Plk1 PBD phosphopeptide binding, fluorescence polarization; inhibition, %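 (tested at about 20 µM)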; 97,000 tested, 0.13% active; AID 693; in the data active = inhibition above about 34%, passing the limit was not always enough
PLK1 kinase inh: inhibitors of human PLK1 kinase | AID 619 | P53350 | recombinant PLK1 kinase, TR-FRET peptide phosphorylation | 97,000 tested, 0.53% active | inhibition, % at 10 µM;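 active = inhibition of 50% or more in the single-concentration screen; inactive = inhibition below 50%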;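 note: 0% = DMSO max control and 100% = H-89 dihydrochloride min control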
FAK inh: inhibitors of human focal adhesion kinase | biochemical FAK kinase activity assay | inhibition, %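 (tested at 7 µM)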 | 97,000 tested, 0.84% active | Q05397;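 note: 0% = DMSO and 100% = reference compound high control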
Pyk2 oligo antag: blocks oligomerization of human Pyk2 in cells; z-score (the deposit names both 25 µM and 10 µM); 99,000 tested, 0.83% active; Q293 cells, Pyk2 FERM NanoBiT luminescence; hits give low values;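 active = Z-score of -3 or lower, scaled per plate to the spread of control and sample wells; inactive = z-score above -3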;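 note: negative z-score means lost luminescence so less FERM oligomerization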
Cav3 T inh: human Cav3.2 channel inhibition, primary screen; Cav3.2-expressing cells, Fluo-4 calcium fluorescence FDSS; hits give low values; 100,000 tested, 4% active; B-score at 10 µM; AID 449739;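 active = single-dose well whose peak fluorescence ratio is a statistical outlier from its plate by either plate-standardised score or position-corrected B-score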
HIV Rev-RRE inh: disrupts HIV-1 Rev binding to RRE RNA | P05866 | Rev peptide-RRE RNA binding, FRET | inhibition, % at 8 µM | 97,000 tested, 0.79% active | AID 704;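 active = inhibition above the screen-wide mean plus 3 SD, cut at about 35% in these data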;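 note: 0% = median DMSO wells and 100% = median Neomycin B control wells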
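Test system: labelled RRE RNA duplex and labelled Rev peptide. Times: 5 min compound–RNA preincubation, then 15 min with peptide, 25 °C. Doses: single-dose 8 µM. Measured by: FRET, excitation 480 nm, emission 540 nm donor and 671 nm acceptor. Measure: % inhibition of FRET ratio versus controls.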
FAK inh confirm: FAK (human) inhibition confirmed; shares compounds with FAK inh; FAK kinase biochemical inhibition assay; inhibition, % at 7 µM; 750 tested, 28% active
The depositor's hits bear a star; / = no result given. Only some compounds are listed: those with a hit (about 5.8% of all), similar ones and a draw of the others. Cut-off read from the data, not from the text of the source, unless noted: active = inhibition above about 19%; inactive = the rest.

SMILES	PLK1 PBD inh	PLK1 kinase inh	FAK inh	Pyk2 oligo antag	Cav3 T inh	HIV Rev-RRE inh	FAK inh confirm
O=C1c2ccccc2C(=O)C1c1ccnc2ccccc12	-10.8	-7.5	50.8*	-0.32	-1.02	9.3	33.8*
C=CCn1c(NC(=O)c2ccccc2Cl)c(C#N)c2nc3ccccc3nc21	-1.8	-13.8	20.0*	-0.34	-7.05*	20.1	6.1
CCN(CC(=O)Nc1c(C(=O)OC)[nH]c2ccc(C)cc12)c1ccc2c(c1)OCO2	-3.6	-12.2	3.8	-0.03	0.418	-0.9	/
CC1CCc2c(sc3nn[nH]c(=O)c23)C1 (stereo unspecified)	-5.2	-1.1	25.6*	-0.35	/	3.7	7.3
CC1=C(CC(=O)c2ccccc2)C(=O)c2ccccc2C1=O	-27.7	-5.8	10.0	-1.13	/	3.6	/
CCN(CC)S(=O)(=O)c1cccc(NC(=O)COC(=O)CCc2nc3ccccc3s2)c1	-20.7	2.3	3.8	0.66	-0.895	19.1	/
O=C(CCc1ccccc1)Nc1nnc(-c2ccc3c(c2)CCCC3)o1	23.7	-8.6	0.6	/	-2.25	5.3	/
COC(=O)c1c(C)oc2ccc(NS(=O)(=O)c3cccs3)cc12	7.9	-9.3	23.6*	-1.23	-4.85*	12.4	12.3
COc1ccc(-c2nnc(SC(C)C(=O)Nc3nccs3)n2-c2ccccc2)cc1OC (stereo unspecified)	-27.9	-3.6	49.2*	-0.55	-0.352	4.6	-1.7
Nc1nc(CSc2nc3ccccc3[nH]2)nc(N2CCOCC2)n1	-34.1	-11.5	-0.5	0.19	0.666	8.7	/
COC(=O)c1cc(OC)c(OC)cc1NC(=O)c1cc(-c2ccccc2)nc2ccccc12	4.5	-8.3	21.4*	-0.05	/	-0.7	8.2
O=C1C(c2ccnc3ccccc23)=C(O)c2ccccc21	-8.8	-7.8	31.3*	-0.94	0.963	2.5	26.6*
CCOC(=O)c1cnc2cc(Cl)c(OC)cc2c1NCC1CCCO1 (stereo unspecified)	-18.3	2.1	20.2*	-2.25	0.338	0.9	5.6
Cc1noc(C)c1S(=O)(=O)N(C)CC(=O)NCc1ccccc1	11.3	4.1	-4.3	1.16	0.48	4.9	/
Cc1ccc(-n2c(C)nc3c(cnn3-c3ccc(F)cc3)c2=O)cc1	3.2	-19.2	5.3	-1.24	/	6.5	/
COc1ccc(CCNC(=O)c2ccc3nc(-c4ccco4)c(-c4ccco4)nc3c2)cc1OC	7.2	0.9	54.4*	-0.99	/	-9.2	1.9
Cc1cc(C)n(-c2nc3c(c(=O)[nH]c(=O)n3C)n2C(C)C)n1	3.0	-1.1	-3.4	0.18	0.511	7.8	/
COC(=O)Cc1ccc2c3ccccc3n(C)c2c1	0.7	-9.5	41.3*	-0.83	-0.579	4.8	31.7*
O=C1Cc2cccc3cccc1c23	-17.1	-6.1	0.8	0.2	0.186	9.5	/
Nc1ccc(N2CCCCCC2)cc1	-23.0	17.7	27.9*	/	0.708	23.6	12.3
COc1ccc(-c2cc(=O)c3ccccc3s2)cc1	-15.1	-3.8	16.7	-1.77	-2.49	12.3	/
CSc1nc(SCC(=O)NC(c2ccccc2)c2ccccc2)c2c3c(sc2n1)CN(C)CC3	-21.9	-11.3	24.0*	0.18	-1.91	15.3	1.1
c1ccc(-c2nccc(-c3ccc(-n4cnc5ccccc54)cc3)n2)cc1	-13.4	-4.3	86.0*	-0.19	/	10.7	80.7*
CCCN(CCO)Cc1ccc2ccccc2c1	-17.8	-14.4	-0.1	2.12	0.332	4.5	/
CN1c2ccccc2C(C)(C)C12C=Nc1c(ccc3ccccc13)O2 (stereo unspecified)	6.5	-5.5	32.2*	1.28	0.454	10.8	2.5
CCOC(=O)CC1=C(C(=O)OCC)C(c2ccc(C)o2)C(C#N)=C(N)O1 (stereo unspecified)	-8.3	2.6	1.6	-0.17	0.937	16.5	/
Cc1ccc(NC(=O)Cn2cccc2C2=NC(c3ccccc3)CO2)cc1C (stereo unspecified)	/	/	/	-2.4	/	/	/
Cc1ccc(OC(=O)c2ccccc2P(=O)(O)O)cc1	11.3	-7.2	50.0*	1.34	0.205	10.8	43.9*
CCOC(=O)c1cnc2ccc(C)cc2c1Nc1ccc(N2CCOCC2)cc1	-13.2	-12.2	51.4*	-3.05*	-0.0284	-4.3	22.2*
CCn1c(SC(=O)NC2CCCCC2)nnc1-c1cccs1	-22.1	-0.1	-2.4	1.66	-0.0018	1.4	/
